Source: PMC2782447 (Apoptosis : an international journal on programmed cell …, 2008)
The star is where a group is joined. pNA = O=[N+]([O-])c1ccc(N*)cc1

Columns and labels:
[1] = target: T1, caspase-6 (Homo sapiens, UniProt P55212); assay: Colorimetric substrate hydrolysis by caspase-6; format: biochemical; details: for kcat/Km: 50 mM HEPES, pH 7.25, 100 mM NaCl, 10% sucrose, 0.1% CHAPS, 405 nm, triplicate; for Relative kcat/Km (relative activity): relative to DEVD = 100%
T1 sequence (P55212 25-179 limits assumed): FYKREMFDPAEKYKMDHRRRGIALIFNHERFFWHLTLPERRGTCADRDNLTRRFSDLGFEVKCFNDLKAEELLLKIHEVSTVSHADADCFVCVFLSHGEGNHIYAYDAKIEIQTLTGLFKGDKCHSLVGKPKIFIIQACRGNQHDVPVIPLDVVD
T1 sequence (P55212 194-293 limits assumed): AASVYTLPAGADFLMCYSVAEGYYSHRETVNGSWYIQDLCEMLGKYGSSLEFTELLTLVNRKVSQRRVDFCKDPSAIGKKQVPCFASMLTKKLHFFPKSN
Summary of the method: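 It was purified by Ni-NTA and S-100 gel filtration and self-processed into active subunits. Assays used 50 mM HEPES pH 7.25, 100 mM NaCl, 10% sucrose, 0.1% CHAPS, with pNA substrates at varied concentrations, A405, in triplicate.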

[2] = target: T2, caspase-3 (Homo sapiens, UniProt P42574); assay: Colorimetric substrate hydrolysis by caspase-3; format: biochemical; details: for Relative kcat/Km (relative activity): relative to DEVD = 100%, caspase-3, pH 7.5
T2 sequence (P42574 29-175 limits assumed): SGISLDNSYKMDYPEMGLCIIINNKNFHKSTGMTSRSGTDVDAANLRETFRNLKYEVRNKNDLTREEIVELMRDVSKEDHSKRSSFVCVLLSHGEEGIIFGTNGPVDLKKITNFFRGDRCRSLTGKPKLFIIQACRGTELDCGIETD
T2 sequence (P42574 176-277 limits assumed): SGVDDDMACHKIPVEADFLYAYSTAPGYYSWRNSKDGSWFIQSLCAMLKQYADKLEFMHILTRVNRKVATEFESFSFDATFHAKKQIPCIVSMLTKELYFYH

[3] = target: T3, caspase-7 (Homo sapiens, UniProt P55210); assay: Colorimetric substrate hydrolysis by caspase-7; format: biochemical; details: relative to DEVD = 100%; caspase-7, pH 7.5
T3 sequence (P55210 24-198 limits assumed): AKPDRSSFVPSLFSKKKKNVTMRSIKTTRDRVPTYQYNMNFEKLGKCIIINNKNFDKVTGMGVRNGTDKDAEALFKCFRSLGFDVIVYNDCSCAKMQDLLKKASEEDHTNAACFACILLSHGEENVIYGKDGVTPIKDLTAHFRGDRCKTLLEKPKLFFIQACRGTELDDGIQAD
T3 sequence (P55210 207-303 limits assumed): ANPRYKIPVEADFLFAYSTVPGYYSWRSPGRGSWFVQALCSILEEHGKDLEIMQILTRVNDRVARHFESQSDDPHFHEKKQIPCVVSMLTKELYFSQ

[4] = target: caspase-8 (Homo sapiens, UniProt Q14790); assay: Colorimetric substrate hydrolysis by caspase-8; format: biochemical; details: relative to DEVD = 100%; caspase-8, pH 7.5
[5] = target: T2, caspase-3; assay: Crystal structure of caspase-3/LDESD; format: binding; details: crystal structure caspase-3/LDESD, 1.61 Å, PDB 3EDQ
[6] = target: T3, caspase-7; assay: Crystal structure of caspase-7/LDESD; format: binding; details: crystal structure caspase-7/LDESD, 2.45 Å, PDB 3EDR

Sequence of caspase-8 (Q14790 217-374 limits assumed): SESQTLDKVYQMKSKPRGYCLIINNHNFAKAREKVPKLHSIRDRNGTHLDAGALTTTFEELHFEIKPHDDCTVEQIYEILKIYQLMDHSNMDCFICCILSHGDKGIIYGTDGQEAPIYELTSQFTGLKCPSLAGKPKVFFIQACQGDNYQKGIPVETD
Sequence of caspase-8 (Q14790 385-479 limits assumed): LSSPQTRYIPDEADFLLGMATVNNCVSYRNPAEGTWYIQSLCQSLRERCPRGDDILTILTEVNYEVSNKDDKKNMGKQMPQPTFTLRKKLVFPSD

kcat/Km fold higher than DEVD ([1]; LEHD versus DEVD, caspase-6, pH 7.25) [fold] | Substance | kcat/Km [1] [min^−1μM^−1] | increased hydrolysis relative to DEVD ([2]; caspase-3, increase over DEVD) [%] | Relative kcat/Km (relative activity) [2] [%] | Relative kcat/Km (relative activity) ([1]; caspase-6, pH 7.25) [%] | Relative kcat/Km (relative activity) [3] [%] | Relative kcat/Km (relative activity) [4] [%] | activity of QDEVD compared with DEVD, in words ([2]; caspase-3) | substrate preference, in words ([1]; caspase-6, polar P5) | covalent binding mode (active site cysteine with aldehyde) [5] | covalent binding mode (active site cysteine with aldehyde) [6]
3 | LEHD | 0.19 |  |  |  |  |  |  |  |  | 
 | Ac-LDEVD-pNA | 0.068±0.01 | 50 | 146 | 118 | 56 | 20 |  |  |  | 
 | Ac-QDEVD-pNA | 0.086±0.01 |  | 85 | 148 | 67 | 18 | the activity was similar for the tetrapeptide DEVD and the pentapeptide QDEVD | preference for polar P5 in QDEVD |  | 
 | Ac-LDESD-aldehyde |  |  |  |  |  |  |  |  | forms a hemithioacetal bond with the aldehyde group of the inhibitor | forms a hemithioacetal bond with the aldehyde group of the inhibitor
